# Reference: ChEMBL document CHEMBL1127457, “Nonpeptide renin inhibitors with good intraduodenal bioavailability and efficacy in dog” (J Med Chem, 1994)
# Assays:
# [1] = Partition coefficient (logD7.4); conditions: octanol/water, pH 7.4
# [2] = Partition coefficient (logD6.5); conditions: octanol/water, pH 6.5
# [3] = molecular target: T1, Renin (Homo sapiens, UniProt P00797); assay: Tested in vitro for its ability to inhibit the human plasma renin at pH of 7.4; assay type: cell-free
# T1 sequence (P00797 whole entry): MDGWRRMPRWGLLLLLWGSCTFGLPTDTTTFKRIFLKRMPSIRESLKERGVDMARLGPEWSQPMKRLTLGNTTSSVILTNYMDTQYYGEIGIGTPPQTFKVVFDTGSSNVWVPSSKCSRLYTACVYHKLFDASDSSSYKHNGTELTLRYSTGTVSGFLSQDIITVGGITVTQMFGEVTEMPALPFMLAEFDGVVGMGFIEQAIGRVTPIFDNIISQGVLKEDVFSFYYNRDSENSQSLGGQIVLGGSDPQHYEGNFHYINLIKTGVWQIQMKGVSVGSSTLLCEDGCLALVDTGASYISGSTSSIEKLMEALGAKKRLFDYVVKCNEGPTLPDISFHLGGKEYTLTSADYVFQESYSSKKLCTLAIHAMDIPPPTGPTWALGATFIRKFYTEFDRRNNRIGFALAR
# [4] = molecular target: T1, Renin; assay: Tested in vitro for its ability to inhibit the human plasma renin; assay type: cell-free
# Outline: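 IC50 against renin in plasma from the named species (dog, ferret, human, rat); single determination in most cases.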
# [5] = Average peak plasma concentration of compound after 10 mg/kg intraduodenal administration to rat; conditions: plasma
# [6] = Average peak plasma concentration of compound after 1 mg/kg intravenous administration to rat; conditions: plasma
# [7] = Average area under curve for the compound at 10 mg/kg dose after intraduodenal administration to rat; conditions: in vivo
# [8] = Oral bioavailability in rat; conditions: in vivo, intraduodenal, 10 mg/kg
# [9] = Average area under curve for the compound at 1 mg/kg dose after intravenous administration to rat; conditions: in vivo
Compound,logD [1],logD [2],IC50 [3],IC50 [4],also measured
CCCC[C@H](O[C@@H](Cc1ccccc1)C(=O)N1CCC(OCOC)CC1)C(=O)N[C@@H](CC1CCCCC1)[C@@H](O)C[C@H](C(=O)NCCCNCCO)C(C)C,1.8,2.5,6 nM,–,–
CCCC[C@H](N[C@@H](Cc1ccccc1)C(=O)N1CCC(OCOC)CC1)C(=O)N[C@@H](CC1CCCCC1)[C@@H](O)C[C@H](C(=O)NCCNC(=O)OCc1ccccc1)C(C)C,–,–,–,17 nM,–
CCCC[C@H](N[C@@H](Cc1ccccc1)C(=O)N1CCC(OCOC)CC1)C(=O)N[C@@H](CC1CCCCC1)[C@@H](O)C[C@H](C(=O)NCCC(=O)O)C(C)C,–,–,–,8.4 nM,–
CCCC[C@H](O[C@@H](Cc1ccccc1)C(=O)N1CCC(OCOC)CC1)C(=O)N[C@@H](CC1CCCCC1)[C@@H](O)C[C@H](C(=O)NCCN)C(C)C,–,–,3.9 nM,–,–
CCCC[C@H](O[C@@H](Cc1ccccc1)C(=O)N1CCC(OCOC)CC1)C(=O)N[C@@H](CC1CCCCC1)[C@@H](O)C[C@H](C(=O)NCCNc1n[nH]c(N)n1)C(C)C,4,3.9,1.1 nM,–,–
CCCC[C@H](N[C@@H](Cc1ccccc1)C(=O)N1CCC(OCOC)CC1)C(=O)N[C@@H](CC1CCCCC1)[C@@H](O)C[C@H](C(=O)NCCC(=O)OCc1ccccc1)C(C)C,–,–,–,23 nM,–
CCCC[C@H](O[C@@H](Cc1ccccc1)C(=O)N1CCC(OCOC)CC1)C(=O)N[C@@H](CC1CCCCC1)[C@@H](O)C[C@H](C(=O)NCCNC(N)=NC#N)C(C)C,> 5,> 5,1.8 nM,–,–
CCCC[C@H](N[C@@H](Cc1ccccc1)C(=O)N1CCC(OCOC)CC1)C(=O)N[C@@H](CC1CCCCC1)[C@@H](O)C[C@H](C(=O)NCC[N+]1([O-])CCOCC1)C(C)C,–,–,–,8.4 nM,–
CCCC[C@H](O[C@@H](Cc1ccccc1)C(=O)N1CCC(OCOC)CC1)C(=O)N[C@@H](CC1CCCCC1)[C@@H](O)C[C@H](C(=O)NCCCNC(=NC#N)SC)C(C)C,–,–,–,1.3 nM,–
CCCC[C@H](O[C@@H](Cc1ccccc1)C(=O)N1CCC(OCOC)CC1)C(=O)N[C@@H](CC1CCCCC1)[C@@H](O)C[C@H](C(=O)NCCCNC(N)=NC#N)C(C)C,4.5,4.6,1.5 nM,–,–
CCCC[C@H](O[C@@H](Cc1ccccc1)C(=O)N1CCC(OCOC)CC1)C(=O)N[C@@H](CC1CCCCC1)[C@@H](O)C[C@H](C(=O)NCC/N=C(\NC#N)SC)C(C)C,> 5,> 5,9.2 nM,–,–
CCCC[C@H](O[C@@H](Cc1ccccc1)C(=O)N1CCC(OCOC)CC1)C(=O)N[C@@H](CC1CCCCC1)[C@@H](O)C[C@H](C(=O)NCCCNC(=O)OCc1ccccc1)C(C)C,–,–,4.3 nM,–,–
CCCC[C@H](O[C@@H](Cc1ccccc1)C(=O)N1CCC(OCOC)CC1)C(=O)N[C@@H](CC1CCCCC1)[C@@H](O)C[C@H](C(=O)NCCCNC(N)=S)C(C)C,–,–,2.5 nM,–,–
CCCC[C@H](O[C@@H](Cc1ccccc1)C(=O)N1CCC(OCOC)CC1)C(=O)N[C@@H](CC1CCCCC1)[C@@H](O)C[C@H](C(=O)NCCCNc1nnc(N)[nH]1)C(C)C,4.2,4.3,1.7 nM,–,–
CCCC[C@H](O[C@@H](Cc1ccccc1)C(=O)N1CCC(OCOC)CC1)C(=O)N[C@@H](CC1CCCCC1)[C@@H](O)C[C@H](C(=O)NCCNC(N)=O)C(C)C,–,–,2.8 nM,–,–
CCCC[C@H](N[C@@H](Cc1ccccc1)C(=O)N1CCC(OCOC)CC1)C(=O)N[C@@H](CC1CCCCC1)[C@@H](O)C[C@H](C(=O)NCCN)C(C)C,–,–,–,9.7 nM,–
CCCC[C@H](O[C@@H](Cc1ccccc1)C(=O)N1CCC(OCOC)CC1)C(=O)N[C@@H](CC1CCCCC1)[C@@H](O)C[C@H](C(=O)NCCCCN)C(C)C,–,–,4.3 nM,–,–
CCCC[C@H](O[C@@H](Cc1ccccc1)C(=O)N1CCC(OCOC)CC1)C(=O)N[C@@H](CC1CCCCC1)[C@@H](O)C[C@H](C(=O)NCCC(=O)O)C(C)C,2.8,1.9,–,6.8 nM,–
CCCC[C@H](N[C@@H](Cc1ccccc1)C(=O)N1CCC(OCOC)CC1)C(=O)N[C@@H](CC1CCCCC1)[C@@H](O)C[C@H](C(=O)NCC(=O)O)C(C)C,2.8,2.3,–,12 nM,–

Compound,logD [1],logD [2],IC50 [3],IC50 [4],also measured
CCCC[C@H](N[C@@H](Cc1ccccc1)C(=O)N1CCC(OCOC)CC1)C(=O)N[C@@H](CC1CCCCC1)[C@@H](O)C[C@H](C(=O)NCC(C)(C)NCCO)C(C)C,–,–,–,6.3 nM,Cmax [5]: 80 ng/mL; Cmax [6]: 3480 ng/mL; AUC [7]: 66.3 ng·h/mL; bioavailability [8]: 1%; AUC [9]: 477 ng·h/mL
CCCC[C@H](O[C@@H](Cc1ccccc1)C(=O)N1CCC(OCOC)CC1)C(=O)N[C@@H](CC1CCCCC1)[C@@H](O)C[C@H](C(=O)NCC(C)(C)N1CCOCC1)C(C)C,> 5,> 5,5.9 nM,–,–
CCCC[C@H](O[C@@H](Cc1ccccc1)C(=O)N1CCC(OCOC)CC1)C(=O)N[C@@H](CC1CCCCC1)[C@@H](O)C[C@H](C(=O)NCCCNC(N)=O)C(C)C,–,–,2 nM,–,–
CCCC[C@H](N[C@@H](Cc1ccccc1)C(=O)N1CCC(OCOC)CC1)C(=O)N[C@@H](CC1CCCCC1)[C@@H](O)C[C@H](C(=O)NCCCNCCO)C(C)C,3.5,2.9,–,7.9 nM,–
CCCC[C@H](O[C@@H](Cc1ccccc1)C(=O)N1CCC(OCOC)CC1)C(=O)N[C@@H](CC1CCCCC1)[C@@H](O)C[C@H](C(=O)NCCNC(N)=S)C(C)C,> 5,> 5,2.2 nM,–,–
CCCC[C@H](O[C@@H](Cc1ccccc1)C(=O)N1CCC(OCOC)CC1)C(=O)N[C@@H](CC1CCCCC1)[C@@H](O)C[C@H](C(=O)NCCCN)C(C)C,1.8,2.4,4.5 nM,–,–
CCCC[C@H](N[C@@H](Cc1ccccc1)C(=O)N1CCC(OCOC)CC1)C(=O)N[C@@H](CC1CCCCC1)[C@@H](O)C[C@H](C(=O)NCCNCCO)C(C)C,–,–,–,11 nM,–
CCCC[C@H](O[C@@H](Cc1ccccc1)C(=O)N1CCC(OCOC)CC1)C(=O)N[C@@H](CC1CCCCC1)[C@@H](O)C[C@H](C(=O)NCCC/N=C(/NC)NC#N)C(C)C,4.4,4.4,1.3 nM,–,–
CCCC[C@H](O[C@@H](Cc1ccccc1)C(=O)N1CCC(OCOC)CC1)C(=O)N[C@@H](CC1CCCCC1)[C@@H](O)C[C@H](C(=O)NCCNC(C)=O)C(C)C,–,–,2.6 nM,–,–
CCCC[C@H](O[C@@H](Cc1ccccc1)C(=O)N1CCC(OCOC)CC1)C(=O)N[C@@H](CC1CCCCC1)[C@@H](O)C[C@H](C(=O)NCCCNC(C)=O)C(C)C,4.3,4.3,2.4 nM,–,–
CCCC[C@H](N[C@@H](Cc1ccccc1)C(=O)N1CCC(OCOC)CC1)C(=O)N[C@@H](CC1CCCCC1)[C@@H](O)C[C@H](C(=O)NCCCN)C(C)C,3.3,2.7,–,9.5 nM,–
CCCC[C@H](O[C@@H](Cc1ccccc1)C(=O)N1CCC(OCOC)CC1)C(=O)N[C@@H](CC1CCCCC1)[C@@H](O)C[C@H](C(=O)NCCNc1noc(N)n1)C(C)C,4.4,4.5,3.1 nM,–,–
CCCC[C@H](O[C@@H](Cc1ccccc1)C(=O)N1CCC(OCOC)CC1)C(=O)N[C@@H](CC1CCCCC1)[C@@H](O)C[C@H](C(=O)NCCCCN1CCOCC1)C(C)C,–,–,3.3 nM,–,–
CCCC[C@H](O[C@@H](Cc1ccccc1)C(=O)N1CCC(OCOC)CC1)C(=O)N[C@@H](CC1CCCCC1)[C@@H](O)C[C@H](C(=O)NCCNC(=O)OCc1ccccc1)C(C)C,–,–,11 nM,–,–
CCCC[C@H](O[C@@H](Cc1ccccc1)C(=O)N1CCC(OCOC)CC1)C(=O)N[C@@H](CC1CCCCC1)[C@@H](O)C[C@H](C(=O)NCCC(=O)OCC)C(C)C,–,–,12 nM,–,–
CCCC[C@H](O[C@@H](Cc1ccccc1)C(=O)N1CCC(OCOC)CC1)C(=O)N[C@@H](CC1CCCCC1)[C@@H](O)C[C@H](C(=O)NCc1nn[nH]n1)C(C)C,–,–,8.4 nM,–,–
CCCC[C@H](N[C@@H](Cc1ccccc1)C(=O)N1CCC(OCOC)CC1)C(=O)N[C@@H](CC1CCCCC1)[C@@H](O)C[C@H](C(=O)NCC(C)(C)N)C(C)C,–,–,–,12 nM,–
CCCC[C@H](N[C@@H](Cc1ccccc1)C(=O)N1CCC(OCOC)CC1)C(=O)N[C@@H](CC1CCCCC1)[C@@H](O)C[C@H](C(=O)NCC(=O)OCc1ccccc1)C(C)C,–,–,–,21 nM,–
CCCC[C@H](O[C@@H](Cc1ccccc1)C(=O)N1CCC(OCOC)CC1)C(=O)N[C@@H](CC1CCCCC1)[C@@H](O)C[C@H](C(=O)NCC(C)(C)N)C(C)C,3.5,2.7,4.7 nM,–,–
